pIC50: −log10 of the molar value.
Columns and labels:
L1210 = assay: In vitro cytotoxicity against mouse leukemia L1210 cell lines; format: functional, cell-based
Calf thymus DNA [1] = assay: Thermal denaturation of calf thymus DNA at 37 degree C; format: nucleic-acid assay; details: Bos taurus
In short: (§1)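 Calf thymus DNA at 100 μM with ligand at 20 μM (1:5 [PBD]/[DNA] molar ratio), in 10 mM sodium phosphate plus 1 mM EDTA, pH 7.00 ± 0.01. Samples were incubated at 37 °C for 0 h or 18 h before thermal melting. The value is the induced ΔTm against DNA alone, whose Tm is the mean of 10 separate determinations.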

SiHa [2] = assay: Percent growth inhibition against human cervix SiHa cell lines at the concentration of 10E-4; format: functional
Calf thymus DNA [3] = assay: Thermal denaturation of calf thymus DNA at 0 h at 37 degree C; format: nucleic-acid assay; details: Bos taurus; in short: as §1
SiHa [4] = assay: Percent growth inhibition against human cervix SiHa cell lines at the concentration of 10E-5; format: functional
HOP-62 [5] = assay: Percent growth inhibition against human lung HOP-62 cell lines at the concentration of 10E-5; format: functional
A549 [6] = assay: Percent growth inhibition against human lung A-549 cell lines at the concentration of 10E-6; format: functional
SiHa [7] = assay: Percent growth inhibition against human cervix SiHa cell lines at the concentration of 10E-6; format: functional
HT-29 [8] = assay: Percent growth inhibition against human colon HT-29 cell lines at the concentration of 10E-5; format: functional
HT-29 [9] = assay: Percent growth inhibition against human colon HT-29 cell lines at the concentration of 10E-4; format: functional
HCT-15 [10] = assay: Percent growth inhibition against human colon HCT-15 cell lines at the concentration of 10E-5; format: functional
A549 [11] = assay: Percent growth inhibition against human lung A-549 cell lines at the concentration of 10E-4; format: functional
HT-29 [12] = assay: Percent growth Inhibition against human colon HT-29 cell lines at the concentration of 10E-6; format: functional
HOP-62 [13] = assay: Percent growth inhibition against human lung HOP-62 cell lines at the concentration of 10E-6; format: functional
Calf thymus DNA [14] = assay: Thermal denaturation of calf thymus DNA at 18 hr at 37 degree C; format: nucleic-acid assay; details: Bos taurus; in short: as §1
A549 [15] = assay: Percent growth inhibition against human lung A-549 cell lines at the concentration of 10E-5; format: functional
HCT-15 [16] = assay: Percent growth inhibition against human colon HCT-15 cell lines at the concentration of 10E-6; format: functional

SMILES | pIC50 (L1210) | ΔTm (Calf thymus DNA [1]) [°C] | Inhibition (SiHa [2]) [%] | ΔTm (Calf thymus DNA [3]) [°C] | Inhibition (SiHa [4]) [%] | Inhibition (HOP-62 [5]) [%] | Inhibition (A549 [6]) [%] | Inhibition (SiHa [7]) [%] | Inhibition (HT-29 [8]) [%] | Inhibition (HT-29 [9]) [%] | Inhibition (HCT-15 [10]) [%] | Inhibition (A549 [11]) [%] | Inhibition (HT-29 [12]) [%] | Inhibition (HOP-62 [13]) [%] | ΔTm (Calf thymus DNA [14]) [°C] | Inhibition (A549 [15]) [%] | Inhibition (HCT-15 [16]) [%]
O=C1c2c(O)ccc(O)c2C(=O)c2c(NCCNCCO)ccc(NCCNCCO)c21 [MITOXANTRONE] | 7.00 | 15.9 |  |  |  |  |  |  |  |  |  |  |  |  |  |  | 
COc1cc2c(cc1OCCCC(=O)Nc1cccc3c1C(=O)c1ccccc1C3=O)N=C[C@@H]1CCCN1C2=O |  |  | 57 | 8.9 | 52 | 90 | 47 | 41 | 86 | 93 | 66 | 93 | 68 | 74 | 9.1 | 27 | 59
COc1cc2c(cc1OCCCCC(=O)Nc1cccc3c1C(=O)c1ccccc1C3=O)N=C[C@@H]1CCCN1C2=O |  |  | 73 | 5.1 | 49 | 97 | 56 | 40 | 87 | 93 | 82 | 93 | 73 | 73 | 5.2 | 10 | 61
COc1cc2c(cc1O)N=C[C@@H]1CCCN1C2=O |  |  |  | 0.3 |  |  |  |  |  |  |  |  |  |  |  |  | 

— ChEMBL document CHEMBL1137037, “Pyrrolo[2,1-c][1,4]benzodiazepine-anthraquinone conjugates. Synthesis, DNA binding and cytotoxicity” (Bioorg Med Chem Lett, 2004)
